Activity data for 11 molecules are collected here from ChEMBL document CHEMBL3272112, “Cycloalkanones. 8. Hypocholesterolemic activity of long-chain ketones related to pentadecanone” (J Med Chem, 1976).

Series [1] has as its system Rattus norvegicus. Nature of the series: Toxicity in Sprague-Dawley rat assessed as increase in body weight at 10 mg/kg/day measured on day 10 (reference value: 160 +/- 13%). It counts as organism-based. Particulars: in vivo.
The test system of series [2] is Rattus norvegicus. Nature of the series: Hypocholesterolemic activity in Sprague-Dawley rat assessed as serum cholesterol level at 10 mg/kg/day, po administered via intubation measured on day 10 by Liebermann-Burchard method relative to control. Format: functional. In a few lines: (§1)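 Male Sprague-Dawley rats given compound homogenized in 1% CMC once daily at 11:00 a.m. by oral intubation needle (0.2 cc), doses calculated on weekly body weights; tail-vein blood drawn 24 h after last dose; nonhemolyzed serum (30 μ) assayed by modified Liebermann-Burchard method; N = 8; % of control, mean ± SD; Student's t test.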

The subject of series [3] is Rattus norvegicus. Nature of the series: Toxicity in Sprague-Dawley rat assessed as increase in body weight at 10 mg/kg/day measured on day 16 (reference value: 195 +/- 16%). Format: organism-based. Particulars: in vivo.
For series [4], the system named is Rattus norvegicus. Nature of the series: Hypocholesterolemic activity in Sprague-Dawley rat assessed as serum cholesterol level at 10 mg/kg/day, po administered via intubation measured on day 4 by Liebermann-Burchard method relative to control. It counts as functional. In a few lines:
as §1

Series [5] concerns Rattus norvegicus. Nature of the series: Hypocholesterolemic activity in Sprague-Dawley rat assessed as serum cholesterol level at 10 mg/kg/day, po administered via intubation measured on day 16 by Liebermann-Burchard method relative to control. Format: functional. The procedure, abridged:
as §1

Series [6] has as its system Rattus norvegicus. The experiment in a line: Uterotrophic activity in ovariectomized weaned Sprague-Dawley rat assessed as uterine weight at 10 mg/kg/day measured after 3 days (reference value: 100 +/- 15%). Format: ADME, organism-based, Uterus. As to conditions: in vivo, 72 h. In a few lines:
(§2)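 Weaned rats were ovariectomized and left untreated for 3 days. They were then dosed for 3 days with 17-ethinylestradiol 10 µg/kg/day or test compound 10 mg/kg/day, with 1% CMC as the vehicle control. Rats were then killed and the uterus removed, trimmed and weighed. Results are % of control uterine weight, mean ± SD; N = 7; Student's t test.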

In series [7] the test system is Rattus norvegicus. The experiment in a line: Uterotrophic activity in ovariectomized weaned Sprague-Dawley rat assessed as uterine weight at 10 ug/kg/day measured after 3 days (reference value: 100 +/- 15%). As to conditions: in vivo, 0.01 mg/kg, 72 h. Format: ADME, organism-based, Uterus. The procedure, abridged:
as §2

Consider `CCCCCCCCCC(=O)CCCCCC`, for which the Activity was found to be 169% with Rattus norvegicus [1]; 89% in the series on Rattus norvegicus [2]; 207% in the series with Rattus norvegicus [3]; 89% in the series on Rattus norvegicus [4]; 77% in the series with Rattus norvegicus [5].
Consider `CCCCCCCCCCCCCCCC(C)=O`, for which the Activity in the series with Rattus norvegicus [1] is 165%; in the series on Rattus norvegicus [2] it was 75%; in the series with Rattus norvegicus [3] it was 229%; in the series with Rattus norvegicus [6] it was 76%; in the series on Rattus norvegicus [4] it was 83%; in the series with Rattus norvegicus [5] it was 74%.
For `CCCCCCCCC(=O)CCCCCCC`, the Activity is listed as 167% with Rattus norvegicus [1]; 97% with Rattus norvegicus [2]; 209% in the series on Rattus norvegicus [3]; 102% in the series with Rattus norvegicus [4]; 72% in the series on Rattus norvegicus [5].
Turning to `CCCCCCCCCCCC(=O)CCCC`, the Activity with Rattus norvegicus [1] is 165%; with Rattus norvegicus [2], 89%; in the series with Rattus norvegicus [3] it was 206%; with Rattus norvegicus [4], 63%; in the series with Rattus norvegicus [5], 94%.
For `CCCCCCCCCCC(=O)CCCCC`, in that order: 168%, 92%, 209%, 70% and 100%.
`CCCCCCCCCCCCCC(C)=O`: the Activity in the series with Rattus norvegicus [1] is 156%; in the series with Rattus norvegicus [2], 113%; in the series with Rattus norvegicus [3], 233%; in the series on Rattus norvegicus [4], 114%; in the series on Rattus norvegicus [5], 98%.
On to `CCOC(=O)C(C)(C)Oc1ccc(Cl)cc1` [CLOFIBRATE], for which the Activity in the series on Rattus norvegicus [2] came out at 98%; in the series on Rattus norvegicus [4] it was 100%; with Rattus norvegicus [5], 106%.
Consider `CCCCCCCCCCCCCC(=O)CC`, for which the Activity with Rattus norvegicus [1] is 167%; in the series with Rattus norvegicus [2], 83%; in the series with Rattus norvegicus [3], 212%; in the series with Rattus norvegicus [4] it was 64%; in the series on Rattus norvegicus [5] it was 92%.
As to `C#C[C@]1(O)CC[C@H]2[C@@H]3CCc4cc(O)ccc4[C@H]3CC[C@@]21C` [ETHINYL ESTRADIOL], the Activity in the series on Rattus norvegicus [7] stood at 372%.
Turning to `CCCCCCCCCCCCC(=O)CCC`, the Activity in the series on Rattus norvegicus [1] stood at 175%; with Rattus norvegicus [2], 89%; in the series on Rattus norvegicus [3] it was 213%; with Rattus norvegicus [4] it was 65%; with Rattus norvegicus [5] it was 103%.
`CCCCCCCCCCCCCCCCC(C)=O`: the Activity was determined as 175% in the series on Rattus norvegicus [1]; 86% in the series on Rattus norvegicus [2]; 242% in the series with Rattus norvegicus [3]; 79% with Rattus norvegicus [4]; 73% in the series on Rattus norvegicus [5].
